# Measured values taken from ChEMBL document CHEMBL5724801, “EUbOPEN Chemogenomics Library - Multiplex” (2024).
# “And” between values parts separate entries of the source, which are not always exact repeats. Identical values can stand only once.
# System: U2OS
# Experiment: Multiplex assay against U2OS
# Type: toxicity, cell-based
# Details: human
# Procedure, shortened: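 Live cells were stained at seeding with Hoechst33342, BioTracker Green Microtubule Cytoskeleton Dye, MitoTracker Red and Annexin V Alexa Fluor 680, then imaged on a CQ1 microscope at 37°C and 5% CO2 after compound addition. CellPathfinder machine-learning gating split cells into Hoechst high-intensity objects or normal cells. Normal cells were split into healthy, pyknosed or fragmented nuclei, and pyknosed cells into mitotic or apoptotic. Tubulin, mitochondrial-mass and membrane-permeability phenotypes are per cents of healthy-nucleus cells.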
# [1] = 12 h, 1 µM, compound concentration 1 uM
# [2] = 12 h, 10 µM, compound concentration 10 uM
# [3] = 24 h, 1 µM, compound concentration 1 uM
# [4] = 24 h, 10 µM, compound concentration 10 uM
# [5] = 48 h, 1 µM, compound concentration 1 uM
# [6] = 48 h, 10 µM, compound concentration 10 uM
compound,measurement,setting,value
S=c1[nH]nc(-c2cccs2)n1-c1ccccc1,Population Apoptotic (%),[1],50% and 31.82%
same,Population Fragmented Nuclei (%),[1],2.88% and 1.49%
same,Population Healthy Nuclei (%),[1],87.7% and 82.09%
same,Population Hoechst High Intensity Objects (%),[1],0%
same,Population Membrane Permeable-Phenotype (%),[1],0% and 3.64%
same,Population Mitochondria Different-Phenotype (%),[1],0.3% and 2.73%
same,Population Mitotic Cells (%),[1],50% and 68.18%
same,Population Normal (%),[1],100%
same,Population Pyknosed Nuclei (%),[1],9.42% and 16.42%
same,Population Tubulin-Different-Phenotype (%),[1],0.3% and 0%
same,Total Cell Count,[1],382 and 134
same,Population Apoptotic (%),[2],41.82% and 31.25%
same,Population Fragmented Nuclei (%),[2],1.86% and 4.61%
same,Population Healthy Nuclei (%),[2],83.55% and 84.87%
same,Population Hoechst High Intensity Objects (%),[2],0%
same,Population Membrane Permeable-Phenotype (%),[2],0.32% and 5.43%
same,Population Mitochondria Different-Phenotype (%),[2],0.32% and 5.43%
same,Population Mitotic Cells (%),[2],58.18% and 68.75%
same,Population Normal (%),[2],100%
same,Population Pyknosed Nuclei (%),[2],14.59% and 10.53%
same,Population Tubulin-Different-Phenotype (%),[2],0.63% and 0%
same,Total Cell Count,[2],377 and 152
same,Population Apoptotic (%),[3],38.78% and 38.46%
same,Population Fragmented Nuclei (%),[3],1.97% and 1.6%
same,Population Healthy Nuclei (%),[3],88.36% and 84.57%
same,Population Hoechst High Intensity Objects (%),[3],0.2% and 0%
same,Population Membrane Permeable-Phenotype (%),[3],0.22% and 3.14%
same,Population Mitochondria Different-Phenotype (%),[3],0.22% and 3.14%
same,Population Mitotic Cells (%),[3],61.22% and 61.54%
same,Population Normal (%),[3],99.8% and 100%
same,Population Pyknosed Nuclei (%),[3],9.66% and 13.83%
same,Population Tubulin-Different-Phenotype (%),[3],0.89% and 0%
same,Total Cell Count,[3],508 and 188
same,Population Apoptotic (%),[4],38.46% and 40%
same,Population Fragmented Nuclei (%),[4],2.57% and 1.6%
same,Population Healthy Nuclei (%),[4],87.15% and 87.77%
same,Population Hoechst High Intensity Objects (%),[4],0%
same,Population Membrane Permeable-Phenotype (%),[4],0.91% and 5.45%
same,Population Mitochondria Different-Phenotype (%),[4],0.23% and 3.03%
same,Population Mitotic Cells (%),[4],61.54% and 60%
same,Population Normal (%),[4],100%
same,Population Pyknosed Nuclei (%),[4],10.28% and 10.64%
same,Population Tubulin-Different-Phenotype (%),[4],0.91% and 1.21%
same,Total Cell Count,[4],506 and 188
same,Population Apoptotic (%),[5],48.15% and 60%
same,Population Fragmented Nuclei (%),[5],1.9% and 2.52%
same,Population Healthy Nuclei (%),[5],90.4% and 84.91%
same,Population Hoechst High Intensity Objects (%),[5],0.09% and 0%
same,Population Membrane Permeable-Phenotype (%),[5],0.84% and 0.74%
same,Population Mitochondria Different-Phenotype (%),[5],0% and 3.7%
same,Population Mitotic Cells (%),[5],51.85% and 40%
same,Population Normal (%),[5],99.91% and 100%
same,Population Pyknosed Nuclei (%),[5],7.7% and 12.58%
same,Population Tubulin-Different-Phenotype (%),[5],0.63% and 0%
same,Population Apoptotic (%),[6],25.3% and 58.62%
same,Population Fragmented Nuclei (%),[6],3.4% and 3.18%
same,Population Healthy Nuclei (%),[6],88.05% and 87.58%
same,Population Hoechst High Intensity Objects (%),[6],0%
same,Population Membrane Permeable-Phenotype (%),[6],1.29% and 2.18%
same,Population Mitochondria Different-Phenotype (%),[6],0.12% and 3.27%
same,Population Mitotic Cells (%),[6],74.7% and 41.38%
same,Population Normal (%),[6],100%
same,Population Pyknosed Nuclei (%),[6],8.55% and 9.24%
same,Population Tubulin-Different-Phenotype (%),[6],0.94% and 0%
CCN1CCN(Cc2ccc(Nc3ncc(F)c(-c4cc(F)c5nc(C)n(C(C)C)c5c4)n3)nc2)CC1.CS(=O)(=O)O,Population Apoptotic (%),[1],40% and 33.33%
same,Population Fragmented Nuclei (%),[1],3.09% and 3.21%
same,Population Healthy Nuclei (%),[1],86.11% and 81.41%
same,Population Hoechst High Intensity Objects (%),[1],0% and 0.64%
same,Population Membrane Permeable-Phenotype (%),[1],3.23% and 10.24%
same,Population Mitotic Cells (%),[1],60% and 66.67%
same,Population Normal (%),[1],100% and 99.36%
same,Population Pyknosed Nuclei (%),[1],10.8% and 15.38%
same,Population Tubulin-Different-Phenotype (%),[1],6.09% and 6.3%
same,Total Cell Count,[1],324 and 157
same,Population Apoptotic (%),[2],43.96% and 38.67%
same,Population Fragmented Nuclei (%),[2],4.12% and 4.26%
same,Population Healthy Nuclei (%),[2],70.88% and 42.55%
same,Population Hoechst High Intensity Objects (%),[2],0%
same,Population Membrane Permeable-Phenotype (%),[2],56.98% and 48.33%
same,Population Mitotic Cells (%),[2],56.04% and 61.33%
same,Population Normal (%),[2],100%
same,Population Pyknosed Nuclei (%),[2],25% and 53.19%
same,Population Tubulin-Different-Phenotype (%),[2],92.64% and 93.33%
same,Total Cell Count,[2],364 and 141
same,Population Apoptotic (%),[3],36.67% and 46.88%
same,Population Fragmented Nuclei (%),[3],2.68% and 4.65%
same,Population Healthy Nuclei (%),[3],82.68% and 76.74%
same,Population Hoechst High Intensity Objects (%),[3],0%
same,Population Membrane Permeable-Phenotype (%),[3],3.54% and 6.06%
same,Population Mitotic Cells (%),[3],63.33% and 53.12%
same,Population Normal (%),[3],100%
same,Population Pyknosed Nuclei (%),[3],14.63% and 18.6%
same,Population Tubulin-Different-Phenotype (%),[3],7.67% and 9.85%
same,Total Cell Count,[3],410 and 172
same,Population Apoptotic (%),[4],48.89% and 41.41%
same,Population Fragmented Nuclei (%),[4],5.44% and 6.04%
same,Population Healthy Nuclei (%),[4],59.59% and 27.52%
same,Population Hoechst High Intensity Objects (%),[4],0%
same,Population Membrane Permeable-Phenotype (%),[4],31.3% and 21.95%
same,Population Mitotic Cells (%),[4],51.11% and 58.59%
same,Population Normal (%),[4],100%
same,Population Pyknosed Nuclei (%),[4],34.97% and 66.44%
same,Population Tubulin-Different-Phenotype (%),[4],66.09% and 65.85%
same,Total Cell Count,[4],386 and 149
same,Population Apoptotic (%),[5],47.62% and 37.14%
same,Population Fragmented Nuclei (%),[5],4.31% and 6.15%
same,Population Healthy Nuclei (%),[5],83.37% and 75.9%
same,Population Hoechst High Intensity Objects (%),[5],0%
same,Population Membrane Permeable-Phenotype (%),[5],2.58% and 6.08%
same,Population Mitotic Cells (%),[5],52.38% and 62.86%
same,Population Normal (%),[5],100%
same,Population Pyknosed Nuclei (%),[5],12.33% and 17.95%
same,Population Tubulin-Different-Phenotype (%),[5],8.92% and 12.84%
same,Total Cell Count,[5],511 and 195
same,Population Apoptotic (%),[6],65% and 80.18%
same,Population Fragmented Nuclei (%),[6],3.14% and 4.64%
same,Population Healthy Nuclei (%),[6],34% and 21.85%
same,Population Hoechst High Intensity Objects (%),[6],0% and 0.66%
same,Population Membrane Permeable-Phenotype (%),[6],9.09%
same,Population Mitotic Cells (%),[6],35% and 19.82%
same,Population Normal (%),[6],100% and 99.34%
same,Population Pyknosed Nuclei (%),[6],62.86% and 73.51%
same,Population Tubulin-Different-Phenotype (%),[6],68.91% and 27.27%
same,Total Cell Count,[6],350 and 152
COc1cc2ncnc(Nc3ccc(Oc4ccccc4)cc3C)c2cc1OC.Cl,Population Apoptotic (%),[1],43.18% and 56.25%
same,Population Fragmented Nuclei (%),[1],1.46% and 3.77%
same,Population Healthy Nuclei (%),[1],89.4% and 86.16%
same,Population Hoechst High Intensity Objects (%),[1],0%
same,Population Membrane Permeable-Phenotype (%),[1],0.23% and 2.92%
same,Population Mitochondria Different-Phenotype (%),[1],0.47% and 9.49%
same,Population Mitotic Cells (%),[1],56.82% and 43.75%
same,Population Normal (%),[1],100%
same,Population Pyknosed Nuclei (%),[1],9.15% and 10.06%
same,Population Tubulin-Different-Phenotype (%),[1],0.47% and 0.73%
same,Population Apoptotic (%),[2],37.93% and 21.21%
same,Population Fragmented Nuclei (%),[2],2.47% and 2.03%
same,Population Healthy Nuclei (%),[2],81.64% and 75.68%
same,Population Hoechst High Intensity Objects (%),[2],0.27% and 0%
same,Population Membrane Permeable-Phenotype (%),[2],11.74% and 10.71%
same,Population Mitotic Cells (%),[2],62.07% and 78.79%
same,Population Normal (%),[2],99.73% and 100%
same,Population Pyknosed Nuclei (%),[2],15.89% and 22.3%
same,Population Tubulin-Different-Phenotype (%),[2],14.09% and 5.36%
same,Total Cell Count,[2],366 and 148
same,Population Apoptotic (%),[3],41.67% and 39.13%
same,Population Fragmented Nuclei (%),[3],2.08% and 5.24%
same,Population Healthy Nuclei (%),[3],88.99% and 83.81%
same,Population Hoechst High Intensity Objects (%),[3],0%
same,Population Membrane Permeable-Phenotype (%),[3],0.67% and 2.84%
same,Population Mitochondria Different-Phenotype (%),[3],0.67% and 6.25%
same,Population Mitotic Cells (%),[3],58.33% and 60.87%
same,Population Normal (%),[3],100%
same,Population Pyknosed Nuclei (%),[3],8.93% and 10.95%
same,Population Tubulin-Different-Phenotype (%),[3],0.67% and 1.7%
same,Population Apoptotic (%),[4],64.1% and 26.19%
same,Population Fragmented Nuclei (%),[4],3.39% and 3.61%
same,Population Healthy Nuclei (%),[4],79.01% and 71.08%
same,Population Hoechst High Intensity Objects (%),[4],0%
same,Population Membrane Permeable-Phenotype (%),[4],8.57% and 6.78%
same,Population Mitotic Cells (%),[4],35.9% and 73.81%
same,Population Normal (%),[4],100%
same,Population Pyknosed Nuclei (%),[4],17.61% and 25.3%
same,Population Tubulin-Different-Phenotype (%),[4],10.29% and 10.17%
same,Total Cell Count,[4],443 and 166
same,Population Apoptotic (%),[5],42.28% and 50%
same,Population Fragmented Nuclei (%),[5],3.36% and 3.22%
same,Population Healthy Nuclei (%),[5],87.01% and 84.5%
same,Population Hoechst High Intensity Objects (%),[5],0%
same,Population Membrane Permeable-Phenotype (%),[5],0.54% and 2.42%
same,Population Mitochondria Different-Phenotype (%),[5],0% and 6.23%
same,Population Mitotic Cells (%),[5],57.72% and 50%
same,Population Normal (%),[5],100%
same,Population Pyknosed Nuclei (%),[5],9.62% and 12.28%
same,Population Tubulin-Different-Phenotype (%),[5],0.63% and 1.38%
same,Population Apoptotic (%),[6],65.09% and 50%
same,Population Fragmented Nuclei (%),[6],6.98% and 4.76%
same,Population Healthy Nuclei (%),[6],79.05% and 76.19%
same,Population Hoechst High Intensity Objects (%),[6],0%
same,Population Membrane Permeable-Phenotype (%),[6],4.33% and 8.52%
same,Population Mitotic Cells (%),[6],34.91% and 50%
same,Population Normal (%),[6],100%
same,Population Pyknosed Nuclei (%),[6],13.97% and 19.05%
same,Population Tubulin-Different-Phenotype (%),[6],10.17% and 11.93%
